# According to ChEMBL document CHEMBL4622923, “Discovery of 4-Phenylpiperidine-2-Carboxamide Analogues as Serotonin 5-HT2C Receptor-Positive Allosteric Modulators with Enhanced Drug-like Properties” (J Med Chem, 2020):
# Activity calls are given as the source filed them.
# Legend:
# [1] = biological target: T1, 5-hydroxytryptamine receptor 2C (Homo sapiens) (UniProt P28335); assay: Positive allosteric modulation of human 5HT2CR expressed in CHO cells assessed as increase in 5-HT induced intracellular calcium release at 1 nM preincubated for 15 mins followed by 5-HT addition and measured at 1 secs interval for 360 secs by calcium 4 dye based FLIPR assay relative to 5-HT; format: functional, cell-based
# T1 sequence (whole entry): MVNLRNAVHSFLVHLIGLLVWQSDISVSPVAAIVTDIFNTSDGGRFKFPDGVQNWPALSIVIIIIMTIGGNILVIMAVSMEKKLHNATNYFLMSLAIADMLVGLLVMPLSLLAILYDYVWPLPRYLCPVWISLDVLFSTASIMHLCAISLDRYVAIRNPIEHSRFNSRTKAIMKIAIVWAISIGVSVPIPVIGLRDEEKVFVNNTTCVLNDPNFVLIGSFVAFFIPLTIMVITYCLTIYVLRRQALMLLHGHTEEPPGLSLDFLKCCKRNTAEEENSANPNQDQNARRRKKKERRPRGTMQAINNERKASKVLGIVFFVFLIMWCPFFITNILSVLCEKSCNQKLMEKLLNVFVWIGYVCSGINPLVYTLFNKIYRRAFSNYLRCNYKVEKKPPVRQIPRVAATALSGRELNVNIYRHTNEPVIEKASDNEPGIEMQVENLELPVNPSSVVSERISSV
# How it was run: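 CHO cells stably expressing human unedited (INI) 5-HT2C receptor, serum-starved 3 h, then loaded 60 min at 37 °C with Calcium 4 dye and 2.5 mM probenecid in HBSS (pH 7.4). Compound added 15 min before 5-HT (10 pM–10 μM). FLIPR read every 1 s for 360 s; peak height; Emax by 4-parameter fit, 4–6 biological replicates in triplicate, relative to 5-HT alone.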
# 5-HT2A receptor = 5-HT2A receptor (Homo sapiens, UniProt P28223); assay: Positive allosteric modulation of human 5HT2AR expressed in CHO cells assessed as increase in 5-HT induced intracellular calcium release at 1 nM preincubated for 15 mins followed by 5-HT addition and measured at 1 secs interval for 360 secs by calcium 4 dye based FLIPR assay relative to 5-HT; format: cell-based; details: CHO cells expressing human 5HT2AR
# How it was run: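 CHO cells stably expressing human 5-HT2AR, serum-starved 3 h, then loaded with Calcium 4 dye plus 2.5 mM probenecid in HBSS (no Ca/Mg, pH 7.4) for 60 min at 37°C and 15 min at room temperature. Test compound added 15 min before 5-HT (10 pM-10 μM). FLIPR fluorescence read every 1 s for 360 s after 5-HT. Emax from 4-parameter fit, normalized to 5-HT maximum.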
# [2] = biological target: T2, 5-hydroxytryptamine receptor 2C (Homo sapiens, UniProt P28335); assay: Agonist activity at human 5HT2CR expressed in CHO cells assessed as increase in intracellular calcium release at 1 nM incubated for 15 mins measured at 1 secs interval for 120 secs by calcium 4 dye based FLIPR assay relative to 5-HT; format: cell-based; details: 0.001 µM
# T2 sequence (P28335 whole entry): T1 sequence (whole entry)
# How it was run: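 h5-HT2CR (unedited INI isoform) stably expressed in CHO cells; cells plated ~24 h, serum-free medium 3 h, then Calcium 4 dye with 2.5 mM probenecid in Ca/Mg-free HBSS pH 7.4 for 60 min at 37°C plus 15 min at room temperature. Compound given alone, read for 15 min before 5-HT. Peak fluorescence is expressed relative to the 5-HT Emax. 4-6 biological replicates, each in triplicate.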
# Rattus norvegicus [3] = assay: Neurobiological activity in ip dosed Sprague-Dawley rat assessed as increase in number of rat choosing drug associated lever treated 15 mins prior to test by drug discrimination test; format: functional
# Rattus norvegicus [4] = assay: Neurobiological activity in Sprague-Dawley rat assessed as increase in number of rat choosing drug associated lever at 0.75 mg/kg, ip treated 15 mins prior to test by drug discrimination test relative to control; format: functional
# How it was run: (§1)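 Male Sprague-Dawley rats (n = 13, 300–325 g) held at 80–90% free-feeding weight by water restriction. Trained to discriminate WAY163909 0.75 mg/kg ip from saline, 1 mL/kg, 15 min pretreatment. Two-lever, water-reinforced, FR20, 15 min sessions. Criterion ≥80% correct responding for 10 sessions. Test doses given ip 15 min pretest. Read-out: percentage of rats choosing the drug lever.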
# Rattus norvegicus [5] = assay: Neurobiological activity in Sprague-Dawley rat assessed as increase in number of rat choosing drug associated lever at 1 mg/kg, ip treated 15 mins prior to test by drug discrimination test relative to control; format: functional; how it was run: as §1
# Rattus norvegicus [6] = assay: Neurobiological activity in Sprague-Dawley rat assessed as increase in number of rat choosing drug associated lever at 0.25 to 0.625 mg/kg, ip treated 15 mins prior to test by drug discrimination test; format: functional, organism-based
# How it was run: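 Male Sprague-Dawley rats (n=13), water-restricted to 80-90% free-feeding weight, trained in a two-lever water-reinforced task (FR 20) to discriminate 0.75 mg/kg WAY163909 ip from saline (1 mL/kg). Test drug given ip 15 min before the 15-min session. Read-out is the percentage of rats choosing the drug lever. ED50 is taken from log-probit analysis.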
# Rattus norvegicus [7] = assay: Neurobiological activity in Sprague-Dawley rat assessed as increase in number of rat choosing drug associated lever at 0.5 mg/kg, ip treated 15 mins prior to test by drug discrimination test relative to control; format: functional; how it was run: as §1
# Rattus norvegicus [8] = assay: Neurobiological activity in Sprague-Dawley rat assessed as increase in number of rat choosing drug associated lever at 0.625 mg/kg, ip treated 15 mins prior to test by drug discrimination test relative to control; format: functional; how it was run: as §1
# Chain of 5-HT2A receptor (P28223 whole entry): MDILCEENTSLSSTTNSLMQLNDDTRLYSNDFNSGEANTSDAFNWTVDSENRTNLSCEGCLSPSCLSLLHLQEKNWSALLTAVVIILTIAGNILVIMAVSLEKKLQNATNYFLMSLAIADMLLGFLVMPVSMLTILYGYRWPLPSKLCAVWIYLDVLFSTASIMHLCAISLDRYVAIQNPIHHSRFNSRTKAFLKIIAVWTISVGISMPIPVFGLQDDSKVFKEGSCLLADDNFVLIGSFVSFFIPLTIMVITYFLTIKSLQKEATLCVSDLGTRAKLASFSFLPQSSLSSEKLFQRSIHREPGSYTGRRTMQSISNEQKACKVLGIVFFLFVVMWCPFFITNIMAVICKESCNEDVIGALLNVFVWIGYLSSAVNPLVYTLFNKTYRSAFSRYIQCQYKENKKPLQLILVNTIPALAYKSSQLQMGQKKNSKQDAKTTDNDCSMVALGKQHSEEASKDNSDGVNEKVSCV
SMILES,Emax [1] [%],Activity [2],also measured
O=C(NC[C@H](O)CO)[C@@H]1C[C@H](C2CCCCC2)CCN1 (mixture of isomers),118,Not Active,"Emax at 0.1 h, 0.001 µM (5-HT2A receptor): 97.8%"
CC(C)(C)c1ccc(CC[C@H]2CCN[C@@H](C(=O)N[C@H](CO)[C@H](O)c3ccccc3)C2)cc1,107,Not Active,
O=C(N[C@H](CO)[C@H](O)c1ccccc1)[C@H]1C[C@@H](CCc2ccccc2)CCN1,109,Not Active,
O=C(NCCN1CCOCC1)[C@@H]1C[C@H](CCC2CCCCC2)CCN1 (racemic),110,Not Active,
O=C(NCCN1CCOCC1)[C@@H]1C[C@H](c2ccccc2)CCN1 (racemic),114,Not Active,
O=C(N[C@H](CO)[C@H](O)c1ccccc1)[C@@H]1C[C@H](c2ccccc2)CCN1,103,Not Active,
O=C(NC(CO)CO)[C@@H]1C[C@H](CCc2ccccc2)CCN1 (relative stereo),101,Not Active,
O=C(NC[C@H](O)CO)[C@@H]1C[C@H](CCc2ccccc2)CCN1,108,Not Active,
O=C(NCCCN1CCOCC1)[C@@H]1C[C@H](CCC2CCCCC2)CCN1 (racemic),118,Not Active,"Emax at 0.1 h, 0.001 µM (5-HT2A receptor): 97.2%"
CC(C)(C)c1ccc(CC[C@@H]2CCN[C@H](C(=O)N[C@H](CO)[C@H](O)c3ccccc3)C2)cc1,115,Not Active,
O=C(N[C@H](CO)[C@H](O)c1ccccc1)[C@H]1C[C@@H](c2ccccc2)CCN1,118,Not Active,"Emax at 0.1 h, 0.001 µM (5-HT2A receptor): 103%"
O=C(NCCN1CCOCC1)[C@@H]1C[C@H](CCc2ccccc2)CCN1 (racemic),94.2,Not Active,
O=C(NC(CO)CO)[C@@H]1C[C@H](C2CCCCC2)CCN1 (racemic),119,Not Active,
c1cc2c3c(c1)[C@H]1CCC[C@H]1N3CCNC2,,,ED50 (Rattus norvegicus [3]): 0.51 mg/kg; Activity (Rattus norvegicus [4]): 92%; Activity (Rattus norvegicus [5]): 100%; Activity (Rattus norvegicus [6]): Active; Activity (Rattus norvegicus [7]): 46%; Activity (Rattus norvegicus [8]): 54%
O=C(NC[C@H](O)CO)[C@@H]1C[C@H](CCC2CCCCC2)CCN1,110,Not Active,
Cc1ccc(CC[C@H]2CCN[C@@H](C(=O)N[C@H](CO)[C@H](O)c3ccccc3)C2)cc1,98.9,Not Active,
O=C(N[C@H](CO)[C@H](O)c1ccccc1)[C@@H]1C[C@H](CCc2ccccc2)CCN1,110,Not Active,"Emax at 0.1 h, 0.001 µM (5-HT2A receptor): 104%"
O=C(NC(CO)CO)[C@@H]1C[C@H](CCC2CCCCC2)CCN1 (relative stereo),106,Not Active,
O=C(NC(CO)CO)[C@@H]1C[C@H](c2ccccc2)CCN1 (racemic),119,Not Active,"Emax at 0.1 h, 0.001 µM (5-HT2A receptor): 99.3%"
O=C(NCCCN1CCOCC1)[C@@H]1C[C@H](CCc2ccccc2)CCN1 (racemic),118,Not Active,"Emax at 0.1 h, 0.001 µM (5-HT2A receptor): 97.9%"
Cc1ccc(CC[C@@H]2CCN[C@H](C(=O)N[C@H](CO)[C@H](O)c3ccccc3)C2)cc1,99.3,Not Active,
CCCCCCCCCCC[C@@H]1CCN[C@H](C(=O)NCC(O)CO)C1 (relative stereo),,Not Active,
O=C(NCCN1CCOCC1)[C@@H]1C[C@H](C2CCCCC2)CCN1 (racemic),121,Not Active,
